We go through 2 molecules from ChEMBL document CHEMBL3120133, “Discovery of a potent boronic acid derived inhibitor of the HCV RNA-dependent RNA polymerase” (J Med Chem, 2014).

The subject of data set [1] is Hepatitis C virus. Description: Antiviral activity against wild type Hepatitis C virus genotype 1b harboring C316N mutant infected in human HuH7 cells assessed as inhibition of viral replication after 48 hrs by luciferase reporter gene assay. The format is functional, organism-based, Hepacivirus hominis. As to conditions: Huh-7, 48 h. (In a reporter assay the amount or activity of a reporter protein is the signal.)

Data set [2] in a line: Bioavailability in Sprague-Dawley rat at 1 mg/kg, iv and 5 mg/kg, po. The format is ADME, organism-based. As to conditions: in vivo.
Data set [3] has as its system Hepatitis C virus. As to the kind of experiment: Antiviral activity against wild type Hepatitis C virus genotype 1b infected in human HuH7 cells assessed as inhibition of viral replication after 48 hrs by luciferase reporter gene assay. It counts as functional, organism-based, Hepacivirus hominis. As to conditions: Huh-7, 48 h. The method, boiled down: (§1)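 Replicon-based readout (stable and transient replicon formats) in place of virus infection, with compound present for 2 days before EC50 determination.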

Data set [4] has as its system Hepatitis C virus. Description: Antiviral activity against wild type Hepatitis C virus genotype 1a harboring C316Y mutant infected in human HuH7 cells assessed as inhibition of viral replication after 48 hrs by luciferase reporter gene assay. It counts as functional, organism-based, Hepacivirus hominis. As to conditions: subtype 1a, Huh-7, 48 h.
Data set [5] in a line: Clearance in Sprague-Dawley rat at 1 mg/kg, iv and 5 mg/kg, po. The format is ADME, organism-based. The conditions noted are these: in vivo.
The nature of data set [6]: Inhibition of C-terminal 6xHis-tagged Hepatitis C virus genotype 1b BK NS5B Cdelta21 RNA dependent RNA polymerase L47Q/F101Y/[…] mutant after 30 mins in presence of [alpha-33P]. Also noted: species or system Hepatitis C virus (isolate BK).
In data set [7] the test system is Hepatitis C virus. Description: Antiviral activity against wild type Hepatitis C virus genotype 1a infected in human HuH7 cells assessed as inhibition of viral replication after 48 hrs by luciferase reporter gene assay. It counts as functional, organism-based, Hepacivirus hominis. As to conditions: subtype 1a, Huh-7, 48 h. The method, boiled down:
as §1

Data set [8] concerns Hepatitis C virus. Description: Antiviral activity against wild type Hepatitis C virus genotype 1b harboring S365T mutant infected in human HuH7 cells assessed as inhibition of viral replication after 72 hrs by Bright-glo luciferase reporter gene assay. The format is functional, organism-based, Hepacivirus hominis. The conditions noted are these: Huh-7, 72 h.
The test system of data set [9] is Hepatitis C virus. Description: Antiviral activity against wild type Hepatitis C virus genotype 1b harboring C316F mutant infected in human HuH7 cells assessed as inhibition of viral replication after 72 hrs by Bright-glo luciferase reporter gene assay. The format is functional, organism-based, Hepacivirus hominis. The conditions noted are these: Huh-7, 72 h.
The target of data set [10] is RNA-directed RNA polymerase (Hepacivirus hominis, UniProt O39930, C316N). As to the kind of experiment: Inhibition of Hepatitis C virus genotype 1b NS5B Cdelta21 RNA dependent RNA polymerase 316N mutant using biotinylated polyC:oligoG/[alpha-P33]-GTP as template/substrate preincubated for 15 mins followed by template/substrate addition by scintillation proximity assay. Also noted: species or system Hepatitis C virus subtype 1b. The method, boiled down:
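Isolated NS5B at 30 nM was preincubated with inhibitor for 15 min before reaction start. The IC50 was determined from the polymerase assay.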
On the technique in general: SPA uses beads or plates that emit light when radiolabelled molecules are held near them.

Data set [11] concerns Hepatitis C virus. Description: Antiviral activity against wild type Hepatitis C virus genotype 1b harboring C316Y mutant infected in human HuH7 cells assessed as inhibition of viral replication after 72 hrs by Bright-glo luciferase reporter gene assay. As to conditions: Huh-7, 72 h. The format is functional, organism-based, Hepacivirus hominis.
The test system of data set [12] is RNA-directed RNA polymerase (Hepacivirus hominis), O39930 [C316N]. Description: Binding affinity to Hepatitis C virus genotype 1b NS5B Cdelta21 RNA dependent RNA polymerase 316N mutant assessed as dissociation half life at 10 uM by LC-MS/MS analysis. As to conditions: Hepatitis C virus subtype 1b. The essentials: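 NS5B∆21 GT1b 316N (10 uM) saturated with 12uM inhibitor to pre-form the complex, then diluted 20-fold into 10 uM of the competing Palm II inhibitor to block rebinding. Bound compound was separated from free by rapid size-exclusion filtration over time, and both inhibitors were quantified by LC-MS. Off-rates were fitted to a single or two-phase exponential to give t1/2.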

The structures appear in SMILES notation. pEC50, pIC50: −log10 of the molar value. A value given as a limit tells only on which side of the number the result lay.

In general, pEC50 refers to −log10 of the EC50, conventionally taken in molar units. Usually bioavailability stands for dose-corrected exposure relative to a reference, in per cent. A higher bioavailability goes with much systemic uptake. In general, pIC50 refers to −log10 of the IC50, conventionally taken in molar units.

Sequence of RNA-directed RNA polymerase (O39930 entry or part of it C316N): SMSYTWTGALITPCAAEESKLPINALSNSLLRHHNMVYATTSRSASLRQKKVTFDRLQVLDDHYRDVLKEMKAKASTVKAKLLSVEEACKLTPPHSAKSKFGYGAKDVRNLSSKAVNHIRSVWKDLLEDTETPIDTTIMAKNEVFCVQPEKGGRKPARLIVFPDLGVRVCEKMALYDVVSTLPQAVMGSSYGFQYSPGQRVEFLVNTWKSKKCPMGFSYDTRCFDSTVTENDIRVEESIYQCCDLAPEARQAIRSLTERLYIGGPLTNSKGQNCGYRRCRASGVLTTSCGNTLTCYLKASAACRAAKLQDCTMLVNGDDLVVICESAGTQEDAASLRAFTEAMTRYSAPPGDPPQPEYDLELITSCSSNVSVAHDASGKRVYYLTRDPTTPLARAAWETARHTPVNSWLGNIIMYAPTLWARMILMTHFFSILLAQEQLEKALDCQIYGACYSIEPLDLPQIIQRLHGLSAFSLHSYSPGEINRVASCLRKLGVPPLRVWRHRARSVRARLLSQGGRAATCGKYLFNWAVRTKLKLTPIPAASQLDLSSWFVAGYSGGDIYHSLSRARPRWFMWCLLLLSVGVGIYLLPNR
Sequence of RNA-directed RNA polymerase (Hepacivirus hominis), O39930 [C316N] (O39930 entry or part of it C316N): as above

As to `CNC(=O)c1c(-c2ccc(F)cc2)oc2cc(N(Cc3ccc(B(O)O)cc3)S(C)(=O)=O)c(C3CC3)cc12`, the pEC50 is 7.89 in data set [1], 8.59 in data set [3], 6.92 in data set [4] and 8.57 in [7]. Also, the bioavailability in data set [2] was under 3%. The molecule also gave a clearance in data set [5] of 36 mL/min/kg. Also, the pIC50 in data set [6] is 7.49.

In the case of `CNC(=O)c1c(-c2ccc(F)cc2)oc2cc(N(CCO)S(C)(=O)=O)c(C3CC3)cc12` [NESBUVIR], the pEC50 in [8] was 5.89; in data set [9] it was 5.60; in data set [1], 7.00; in [11], 6.38; in [3], 7.74; in data set [4], 5.72. In addition, the pEC50 in data set [7] is 7.57. For the same molecule, the negative logarithm of the IC50 (pIC50) in data set [10] was 6.80; in data set [6], 7.40. For the same molecule, the T1/2 in data set [12] was 1.7 h.
